One data set concerns Cricetinae gen. sp. Description: Compound was evaluated in vivo for inhibition of HLE-induced hemorrhage in hamster lung at 200 microg, 2 hr after administration prior to HLE. It counts as functional, Cricetulus griseus. The gist of the method:
(§1)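 Hamster duration protocol: 200 μg/animal given intratracheally 60, 120, 180 or 240 min before IT HLE instillation; hemorrhage scored after 3 h as hemoglobin (414 nm) in saline lung lavage, relative to vehicle-treated animals; three animals per point. T50 taken as time at which 50% inhibition is still obtained.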
As for `CC[C@H]1C(=O)N2C(C(=O)N(C)CC(=O)O)=C(COC(=O)c3ccc(C(=O)O)cc3)CS(=O)(=O)[C@H]12`, the Inhibition (usually the relative decrease from the control value, in per cent) amounted to 59%.

For another data set, the system named is Cricetinae gen. sp. Description: Compound was evaluated in vivo for inhibition of HLE-induced hemorrhage in hamster lung at 200 microg 1 hr after administration prior to HLE. Type of data set: functional, Cricetulus griseus. Summed up: as §1
In the case of `CO[C@H]1C(=O)N2C(C(=O)N(C)CCC(=O)O)=C(COC(C)=O)CS(=O)(=O)[C@H]12`, the Inhibition amounted to 80%.

A further data set has as its system Cricetinae gen. sp. Description: Compound was evaluated in vivo for inhibition of HLE-induced hemorrhage in hamster lung at 200 microg 4 hr after administration prior to HLE. It counts as functional, Cricetulus griseus. The gist of the method: as §1
Take `CO[C@H]1C(=O)N2C(C(=O)N(C)CCC(=O)O)=C(COC(C)=O)CS(=O)(=O)[C@H]12`: the Inhibition is reported as 33%.

The next data set has as its system Cricetinae gen. sp. Description: Compound was evaluated in vivo for inhibition of HLE-induced hemorrhage in hamster lung at 100 microg 30 min after administration. It counts as functional, Cricetulus griseus. Summed up: (§2)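 Hamster, intratracheal dosing of compound (per animal) 30 min before IT instillation of 50 μg HLE (50 units in Experimental); hemorrhage read 3 h later: lungs lavaged with saline, hemoglobin in lavage measured at 414 nm. Percent inhibition from drug-treated vs vehicle-treated hemorrhage; three animals per dose and time. Titration at 100, 30, 10, 3 μg/animal gives ED50.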
On to `CC[C@H]1C(=O)N2C(C(=O)OCc3ccc(C(=O)O)cc3)=C(COC(C)=O)CS(=O)(=O)[C@H]12`, for which the Inhibition was -32%.

The test system of the next data set is Cricetinae gen. sp. In words: Compound was evaluated in vivo for inhibition of HLE-induced hemorrhage in hamster lung at 200 microg, 3h after administration prior to HLE. Type of data set: functional, Cricetulus griseus. The gist of the method: as §1
With `CC[C@H]1C(=O)N2C(C(=O)N(C)CC(=O)O)=C(COC(=O)c3ccc(C(=O)O)cc3)CS(=O)(=O)[C@H]12`, the Inhibition is 57%.

The next data set has as its system Cricetinae gen. sp. In words: Compound was evaluated in vivo for inhibition of HLE-induced hemorrhage in hamster lung at 200 microg 3h after administration prior to HLE. Type of data set: functional, Cricetulus griseus. Summed up:
as §1
As to `CO[C@H]1C(=O)N2C(C(=O)N(C)CCC(=O)O)=C(COC(C)=O)CS(=O)(=O)[C@H]12`, the Inhibition was -1%.

The next data set deals with Cricetinae gen. sp. In words: Compound was evaluated in vivo for inhibition of HLE-induced hemorrhage in hamster lung at 100 microg, 30 min after administration. It counts as functional, Cricetulus griseus. Summed up:
as §2
`CO[C@H]1C(=O)N2C(C(=O)N3CCOCC3)=C(COC(C)=O)CS(=O)(=O)[C@H]12`: the Inhibition is recorded as -21%.
Regarding `CO[C@H]1C(=O)N2C(C(=O)N(C)Cc3ccc(C(=O)O)cc3)=C(COC(C)=O)CS(=O)(=O)[C@H]12`, the Inhibition is reported as 65%.

The test system of the next data set is Cricetinae gen. sp. In words: Compound was evaluated in vivo for inhibition of HLE-induced hemorrhage in hamster lung at 10microg, 30 min after administration prior to HLE. It counts as functional, Cricetulus griseus. The gist of the method:
as §2
`CO[C@H]1C(=O)N2C(C(=O)N(C)CC(=O)N(C)CCC(=O)O)=C(COC(C)=O)CS(=O)(=O)[C@H]12`: the Inhibition came to 35%.

Tested on in the next data set: not listed separately
In words: Half-life value of the compound. It counts as ADME. The gist of the method: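 Chemical stability: compound dissolved at 1 mg/mL in 0.5 M MOPS, pH 8.0, held at 25 °C in capped vial; aliquots quenched in 2% aqueous TFA and analysed by reverse-phase HPLC over one to two half-lives. Peak areas fit to first-order decay F(t)=A/2^(t/t1/2) to give t1/2.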
On to `CO[C@H]1C(=O)N2C(C(=O)N3CCOCC3)=C(COC(C)=O)CS(=O)(=O)[C@H]12`, for which the half-life – broadly, the time in which the quantity being followed falls by half – was 780 min.
Turning to `CC[C@H]1C(=O)N2C(C(=O)OCc3ccc(C(=O)O)cc3)=C(COC(C)=O)CS(=O)(=O)[C@H]12`, the half-life was 2400 min.
Regarding `CO[C@H]1C(=O)N2C(C(=O)N(C)CCC(=O)O)=C(COC(C)=O)CS(=O)(=O)[C@H]12`, the half-life is 1440 min.

In another data set the test system is Cricetinae gen. sp. In words: Compound was evaluated in vivo for inhibition of HLE-induced hemorrhage in hamster lung at 200 microg 2 hr after administration prior to HLE. Type of data set: functional, Cricetulus griseus. The gist of the method: as §1
For `CO[C@H]1C(=O)N2C(C(=O)N(C)CCC(=O)O)=C(COC(C)=O)CS(=O)(=O)[C@H]12`, the Inhibition was 39%.

The target of a further data set is T1, Neutrophil elastase (Homo sapiens) (UniProt P08246).
T1 sequence (whole entry): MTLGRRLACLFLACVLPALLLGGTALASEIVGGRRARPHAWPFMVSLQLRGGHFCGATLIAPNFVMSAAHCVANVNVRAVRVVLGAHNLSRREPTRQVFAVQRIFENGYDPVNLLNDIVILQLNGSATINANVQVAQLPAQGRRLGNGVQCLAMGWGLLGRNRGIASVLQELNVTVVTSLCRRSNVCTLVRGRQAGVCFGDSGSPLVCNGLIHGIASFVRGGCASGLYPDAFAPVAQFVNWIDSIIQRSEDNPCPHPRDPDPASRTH
In turn, `CO[C@H]1C(=O)N2C(C(=O)N(C)CC(=O)N(C)CCC(=O)O)=C(COC(C)=O)CS(=O)(=O)[C@H]12` showed a k obs / 1 of 700 M⁻¹ s⁻¹.
In the case of `CO[C@H]1C(=O)N2C(C(=O)N3CCOCC3)=C(COC(C)=O)CS(=O)(=O)[C@H]12`, the k obs / 1 stood at 35200 M⁻¹ s⁻¹.
For `CC[C@H]1C(=O)N2C(C(=O)OCc3ccc(C(=O)O)cc3)=C(COC(C)=O)CS(=O)(=O)[C@H]12`, the k obs / 1 came to 5700 M⁻¹ s⁻¹.
In the case of `CO[C@H]1C(=O)N2C(C(=O)N(C)CCC(=O)O)=C(COC(C)=O)CS(=O)(=O)[C@H]12`, the k obs / 1 stood at 500 M⁻¹ s⁻¹.
Consider `CO[C@H]1C(=O)N2C(C(=O)N(C)Cc3ccc(C(=O)O)cc3)=C(COC(C)=O)CS(=O)(=O)[C@H]12`, for which the k obs / 1 was 8600 M⁻¹ s⁻¹.
For the compound `CC[C@H]1C(=O)N2C(C(=O)N(C)CC(=O)O)=C(COC(=O)c3ccc(C(=O)O)cc3)CS(=O)(=O)[C@H]12`, the k obs / 1 worked out at 100 M⁻¹ s⁻¹.

A further data set has as its system Cricetinae gen. sp. In words: Compound was evaluated in vivo for inhibition of HLE-induced hemorrhage in hamster lung at 30microg, 30 min after administration prior to HLE. It counts as functional, Cricetulus griseus. The gist of the method: as §2
Regarding `CO[C@H]1C(=O)N2C(C(=O)N(C)CC(=O)N(C)CCC(=O)O)=C(COC(C)=O)CS(=O)(=O)[C@H]12`, the Inhibition came to 77%.

The next data set has as its system Cricetinae gen. sp. In words: Compound was evaluated in vivo for inhibition of HLE-induced hemorrhage in hamster lung at 100 microg, 30 min after administration prior to HLE. Type of data set: functional, Cricetulus griseus. Summed up:
as §2
With `CO[C@H]1C(=O)N2C(C(=O)N(C)CC(=O)N(C)CCC(=O)O)=C(COC(C)=O)CS(=O)(=O)[C@H]12`, the Inhibition stood at 86%.

In a further data set the test system is Cricetinae gen. sp. In words: Compound was evaluated in vivo for inhibition of HLE-induced hemorrhage in hamster lung at 200 microg, 1 hr after administration prior to HLE. It counts as functional, Cricetulus griseus. Summed up:
as §1
`CC[C@H]1C(=O)N2C(C(=O)N(C)CC(=O)O)=C(COC(=O)c3ccc(C(=O)O)cc3)CS(=O)(=O)[C@H]12`: the Inhibition came out at 84%.

(Values after ChEMBL document CHEMBL1125311, “Inhibition of human leukocyte elastase. 4. Selection of a substituted cephalosporin (L-658,758) as a topical aerosol” (J Med Chem, 1992).)
